Activity calls are given as the source filed them.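 Rule for the calls: active = nuclear translocation activity above 50% at 5 µM, with a well cell count of 50 or more; inconclusive = wells under 50 cells across six images, flagged as toxic; inactive = the rest.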
System: HeLa beta-catenin nuclear translocation, immunofluorescence imaging
Test: beta-catenin nuclear localization change in HeLa – imaging, HeLa cells, immunofluorescence, high-content, primary screen (AID 1665)
How it was run: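 System: Human HeLa cells, endogenous beta-catenin | Compound dosing: 5 µM primary, 0.02–20 µM confirmation | Timing: 24 h compound exposure at 37°C, 5% CO2 | Measured by: Fluorescence imaging of beta-catenin antibody stain plus DAPI | Read-out basis: % activation of per-cell nuclear versus cytoplasmic median beta-catenin signal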

Row | SMILES | EC50, beta-catenin nuclear translocation induction (lower = more potent)
1 | Cn1c(O)c(/C=C/C=Nc2ccccc2)c(=O)n(C)c1=S | > 20 µM (inactive)
2 | CCN1C(c2ccccc2)=C(c2ccccc2)S/C1=C/C=C1\SC(=S)N(C)C1=O | 0.56 µM
3 | Cc1ccc(NC(=O)Nc2ccnc(-c3cccnc3)n2)cc1 | > 20 µM (inactive)
4 | O=C1NC(=O)C(=C/C=C/c2coc3ccc(Br)cc3c2=O)C(=O)N1 | > 20 µM (inactive)
5 | CCC(/C=C1\Sc2ccc(OC)cc2N1CCO)=C\c1sc2ccc(OC)cc2[n+]1CCO | > 20 µM (inactive)
6 | COc1ccc(/C=C(/NC(=O)c2cccc([N+](=O)[O-])c2)C(=O)O)cc1OC | > 20 µM (inactive)
7 | CCN(CC)c1ccc(/C=C/c2cc(-c3ccccc3)c3ccccc3n2)cc1 | 2.56 µM
8 | C=CCC1C=C(Cc2ccccc2)CC(CC=C)N1 (stereo not given) | > 20 µM (inactive)
9 | Cc1cc(NCCOCCO)n2ncc(-c3ccc(Cl)cc3)c2n1 | 8.01 µM
10 | Oc1c(/C=C/C=C/C=Nc2ccccc2)sc(=S)n1Cc1ccccc1 | > 20 µM (inactive)
11 | CCCCn1c(O)c(/C=C/C=C/C=Nc2ccccc2)sc1=S | 8.79 µM
12 | COc1ccc2nc3c(cc2c1)c(NC(=O)c1cccs1)nn3CC(C)C | > 20 µM (inactive)
13 | CCC(/C=C1\Sc2ccc(OC)cc2N1CC)=C\c1sc2ccc(OC)cc2[n+]1CCCS(=O)(=O)[O-] | 4.19 µM
14 | CC[n+]1c(/C=C/C=C/N(C(C)=O)c2ccccc2)sc2ccccc21 | 8.42 µM
15 | Cc1ccc2nc(/C(C#N)=C\c3ccc([N+](=O)[O-])o3)[nH]c2c1 | 9.06 µM
16 | Cn1c2ccccc2c(=O)c2c(=O)n(Cc3ccco3)c(COc3ccccc3)nc21 | > 16 µM (inactive)
17 | CN1\C(=C/C=C/C=C/C=[N+](C)C)C(C)(C)c2ccccc21 | 9.2 µM
18 | Cn1c(-c2ccccc2)cc2c3no[n+]([O-])c3ccc21 | > 20 µM (inactive)
19 | CCN1C(=O)/C(=C/C=C2/Sc3ccccc3N2CCO)SC1=S | > 20 µM (inactive)
20 | C=CC[C@H]1CC(Cc2ccccc2)=C[C@H](CC=C)N1 | 0.77 µM
21 | CC1=CC(C)C(COC(N)=O)(COC(N)=O)C(C)C1 (stereo not given) | 4.49 µM
22 | CN1C(=O)/C(=C/c2ccc(N3CCCCCC3)o2)C(=O)NC1=S | 2.9 µM
23 | COC(=O)c1[nH]c2ccc(Br)cc2c1NC(=O)CN1CCN(C2CCCCC2)CC1 | 3.85 µM
24 | CCN1/C(=C/c2ccc3cc(C)ccc3[n+]2C)Sc2ccc3sccc3c21 | > 20 µM (inactive)
25 | O=c1ccc2[n+]([O-])c3ccc(O)cc3oc-2c1 | 7.27 µM
26 | CCN1/C(=C/C=C/C=C/c2sc3ccccc3[n+]2CC)Sc2ccccc21 | 3.73 µM
27 | CCOC(=O)N1CCN(C(=O)c2cc(-c3ccc(OCC)cc3)nc3ccccc23)CC1 | 2.06 µM
28 | O=C(CSc1ncnc2nc[nH]c12)NCCc1ccccc1 | 1.75 µM
29 | CCOC(=O)/C(=C/C=C1\Sc2cc(OCC)c(OCC)cc2N1CC)C(C)=O | > 20 µM (inactive)
30 | CCN1/C(=C/C=C/c2oc3ccc4ccccc4c3[n+]2CC)Oc2ccc3ccccc3c21 | 5.18 µM
